Here are results for 13 compounds from ChEMBL document CHEMBL1148198, “Inhibition of HIV-1 envelope-mediated fusion by synthetic batzelladine analogues” (J Nat Prod, 2004).

Active and inactive are the calls of the source. The rule behind the calls is not given here.

The subject of one experiment is Human immunodeficiency virus 1. As to the kind of experiment: Inhibition of HIV1 envelope glycoprotein gp160-mediated cell fusion at 100 µM by cell-cell fusion assay.
With `CCCCCCCCCC1=C(C(=O)OCc2ccc(COC(=O)C3=C(CCCCCCCCC)NC4=[N+]5[C@H](CC[C@@H]35)C[C@H](CCCCCCC)N4)cc2)[C@@H]2CC[C@@H]3C[C@H](CCCCCCC)NC(=[N+]32)N1`, the outcome was inactive.
With `CCCCCCCCC[C@H]1C[C@H]2CC[C@H]3C(C(=O)OCc4ccc(COC(=O)C5=C(C)NC6=[N+]7[C@H](CC[C@@H]57)C[C@H](CCCCCCCCC)N6)cc4)=C(C)NC(=[N+]23)N1`, the outcome was inactive.

System in a further experiment: not listed separately
As to the kind of experiment: (§1) Inhibition of HIV1 envelope glycoprotein gp160-mediated cell fusion by cell-cell fusion assay. Set-up: species or system Human immunodeficiency virus 1. Summed up:
(§2)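 Cell-cell fusion driven by HIV-1 Env from LAV (X4) and SF162 (R5) strains. Inhibitor added to wells at increasing concentrations; run in duplicate on at least two separate days. Percent fusion fitted by nonlinear least squares to % fusion = 100/(1 + KA[I]), where KA is the equilibrium association constant for inhibitor binding to gp120.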
Turning to `CC(=O)CC(=O)O[C@@H](C)CCCCC[C@H]1C[C@H]2CC[C@H]3C[C@@H](C)NC(=[N+]23)N1`, half-maximal inhibition (IC50) was put at 5.3 µM.
Turning to `CCCCCCCCC[C@@H]1C[C@@H]2CC[C@H]3[C@H](C(=O)O[C@H](C)CCCCC[C@@H]4C[C@@H]5CC[C@@H]6C[C@H](C)NC(=[N+]65)N4)[C@H](C)NC(=[N+]23)N1`, the IC50 (usually the midpoint of a concentration-inhibition curve) stood at 2.5 µM.
With `CCCCCCCCC[C@H](O)C[C@@H]1CC[C@H]2C(C(=O)O[C@@H](C)CCCCC[C@@H]3C[C@@H]4CC[C@@H]5C[C@H](C)NC(=[N+]54)N3)=C(C)NC(N)=[N+]12`, it took 7.7 µM to reach half-maximal inhibition (IC50).
`CCCCCCCCC[C@H](O)C[C@@H]1CC[C@H]2C(C(=O)O[C@H](C)CCCCC[C@H]3C[C@H]4CC[C@H]5C[C@@H](C)NC(=[N+]45)N3)=C(C)NC(N)=[N+]12` returned an IC50 of 6.2 µM.
As to `C=CCOC(=O)C1=C(CCCCC[C@@H](C)O[Si](C)(C)C(C)(C)C)NC2=[N+]3[C@H](CC[C@@H]13)C[C@H](C)N2`, the IC50 worked out at 4.5 µM.
Turning to `CC(=O)CC(=O)O[C@@H](C)CCCCC[C@@H]1C[C@@H]2CC[C@@H]3C[C@H](C)NC(=[N+]32)N1`, inhibition was half-maximal at 17 µM (IC50).
`CCCCCCCCC[C@@H]1C[C@@H]2CC[C@H]3C(C(=O)O[C@@H](C)CCCCC[C@@H]4C[C@@H]5CC[C@@H]6C[C@H](C)NC(=[N+]65)N4)=C(C)NC(=[N+]23)N1` registered an IC50 of 1.8 µM.
`CCCCCCCCC[C@@H]1C[C@@H]2CC[C@H]3C(C(=O)OC(C)(C)C)=C(C)NC(=[N+]23)N1` yielded an IC50 of 3.5 µM.
Consider `CCCCCCCCC[C@@H]1C[C@@H]2CC[C@H]3[C@H](C(=O)O[C@H](C)CCCCC[C@@H]4C[C@@H]5CC[C@@H]6C[C@H](C)NC(=[N+]65)N4)[C@@H](C)NC(=[N+]23)N1`, for which half-maximal inhibition (IC50) required 3 µM.
With `CCCCCCCCC[C@@H]1C[C@@H]2CCC3=C(C(=O)O[C@H](C)CCCCC[C@@H]4C[C@@H]5CC[C@@H]6C[C@H](C)NC(=[N+]65)N4)[C@@H](C)NC(=[N+]32)N1`, the midpoint of inhibition, the IC50, lay at 0.8 µM.

A further experiment concerns Human immunodeficiency virus 1. Described as §1. The method, boiled down: as §2
Take `CCCCCCCCC[C@H]1C[C@H]2CC[C@H]3C(C(=O)OCCCCCCCCOC(=O)C4=C(C)NC5=[N+]6[C@H](CC[C@@H]46)C[C@H](CCCCCCCCC)N5)=C(C)NC(=[N+]23)N1`: the result was inactive.
The same measure, in the same setting: to `CCCCCCCCC[C@H]1C[C@H]2CC[C@H]3C(C(=O)OCc4ccc(COC(=O)C5=C(C)NC6=[N+]7[C@H](CC[C@@H]57)C[C@H](CCCCCCCCC)N6)cc4)=C(C)NC(=[N+]23)N1` belongs “inactive”.
